Data published in ChEMBL document CHEMBL1145745 (J Med Chem, 2003).
pIC50: −log10 of the molar value.

Columns and labels:
Mus musculus [1] = assay: In vivo average survival rate of mouse infected by T.b. rhodesiense was determined for a period of 60 days at dose of 75 mg/kg by p.o. administration; assay type: functional; conditions: route oral
Summary of the method: (§1)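 Mice infected with T. b. rhodesiense STIB900. Diamidines were given intraperitoneally and prodrugs orally, with an untreated infected control group. Parasitemia was monitored daily to day 14, then twice weekly to day 60. For relapsing mice, the day of death was recorded and survival time was averaged in days.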

Mus musculus [2] = assay: No. of mice that survived T.b. rhodesiense infection and are parasite free for 60 days was determined at dose of 5 mg/kg by p.o. administration; 4 animals tested; assay type: functional; conditions: route oral
Summary of the method: (§2)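 Mice infected with T. b. rhodesiense STIB900. Diamidines were given intraperitoneally and prodrugs orally. An untreated infected group served as control. Parasitemia was checked daily up to day 14 post-infection, then twice weekly up to day 60. A cure was counted as a mouse that survived and stayed parasite-free for 60 days.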

Plasmodium falciparum = assay: In vitro inhibitory activity against Plasmodium falciparum; assay type: functional, organism-based
[3] = test system: Trypanosoma brucei rhodesiense; assay: In vitro inhibitory activity against T. b. rhodesiense; assay type: functional, organism-based
Mus musculus [4] = assay: In vivo average survival rate of mouse infected by T.b. rhodesiense was determined for a period of 60 days at dose of 5 mg/kg by p.o. administration; assay type: functional; conditions: route oral; summary of the method: as §1
Mus musculus [5] = assay: No. of mice that survived T.b. rhodesiense infection and are parasite free for 60 days was determined at dose of 75 mg/kg by p.o. administration; 4 animals tested; assay type: functional; conditions: route oral; summary of the method: as §2
Mus musculus [6] = assay: In vivo average survival rate of mouse infected by T.b. rhodesiense was determined for a period of 60 days at dose of 20 mg/kg by i.p. administration; assay type: functional; conditions: route intraperitoneal; summary of the method: as §1
Nucleic Acid [7] = conditions: Bos taurus
Mus musculus [8] = assay: No. of mice that survived T.b. rhodesiense infection and are parasite free for 60 days was determined at dose of 20 mg/kg by i.p. administration; 4 animals tested; assay type: functional; conditions: route intraperitoneal; summary of the method: as §2
Nucleic Acid [9] = test system: Nucleic Acid
Mus musculus [10] = assay: No. of mice that survived T.b. rhodesiense infection and are parasite free for 60 days was determined at dose of 50 mg/kg by p.o. administration; 4 animals tested; assay type: functional; conditions: route oral; summary of the method: as §2
Mus musculus [11] = assay: In vivo average survival rate of mouse infected by T.b. rhodesiense was determined for a period of 60 days at dose of 50 mg/kg by p.o. administration; assay type: functional; conditions: route oral; summary of the method: as §1
Mus musculus [12] = assay: In vivo average survival rate of mouse infected by T.b. rhodesiense was determined for a period of 60 days at dose of 100 mg/kg by p.o. administration; assay type: functional; conditions: route oral; summary of the method: as §1
Mus musculus [13] = assay: No. of mice that survived T.b. rhodesiense infection and are parasite free for 60 days was determined at dose of 100 mg/kg by p.o. administration; 4 animals tested; assay type: functional; conditions: route oral; summary of the method: as §2
Mus musculus [14] = assay: No. of mice that survived T.b. rhodesiense infection and are parasite free for 60 days was determined at dose of 50 mg/kg by p.o. administration; 5 animals tested; assay type: functional; conditions: route oral; summary of the method: as §2
Mus musculus [15] = assay: No. of mice that survived T.b. rhodesiense infection and are parasite free for 60 days was determined at dose 5 mg/kg of by p.o. administration; 4 animals tested; assay type: functional; conditions: route oral; summary of the method: as §2
Mus musculus [16] = assay: In vivo antitrypanosomal activity against T.b. rhodesiense mouse and no. of that survive and are parasite free for 60 days was determined at dose of 5 mg/kg by p.o. administration; 4 animals tested; assay type: functional; conditions: route oral; summary of the method: as §2
Nucleic Acid [17] = test system: Nucleic Acid; remark: listed apart in the source

Structure (SMILES) | pIC50 (Plasmodium falciparum) | pIC50 [3] | Survival (Mus musculus [6]) | ΔTm (Nucleic Acid [7]) | Cures (Mus musculus [8]) | ΔTm (Nucleic Acid [9]) | further results
CONC(=N)c1ccc(-c2ccc(-c3ccc(C(=N)NOC)nc3)o2)cc1 | 5.07 | 5.19 |  |  |  |  | Survival (Mus musculus [1]): 60 days; Cures (Mus musculus [2]): 1; Survival (Mus musculus [4]): 34.25 days; Cures (Mus musculus [5]): 4
N=C(N)c1ccc(-c2ccc(-c3ccc(C(=N)N)cn3)o2)cc1 |  | 8.15 | 60 days | 6.6 | 4 |  | 
N=C(N)c1ccc(-c2ccc(-c3cccc(C(=N)N)c3)o2)nc1 | 8.06 | 7.39 | 26.25 days | 3.3 | 0 | 7.3 | 
N=C(N)c1ccc(OCCCCCOc2ccc(C(=N)N)cc2)cc1 [PENTAMIDINE] |  |  | 40.8 days | 2 | 0 |  | 
N=C(N)c1ccc(-c2ccc(-c3ccc(C(=N)N)cc3)o2)cc1 [FURAMIDINE] |  |  | 52.5 days | 8.9 | 0 |  | 
N=C(NO)c1ccc(-c2ccc(-c3ccc(/C(N)=N/O)nc3)o2)cn1 | < 4.98 | < 4.68 |  |  |  |  | Cures (Mus musculus [10]): 1; Survival (Mus musculus [11]): 30 days
N=C(N)c1ccc(-c2ccc(-c3ccc(C(=N)N)nc3)o2)cc1 | 7.74 | 8.51 | 56.5 days | 3.1 | 2 | 22.6 | 
N=C(NO)c1ccc(-c2ccc(-c3ccc(/C(N)=N/O)cn3)o2)cc1 | 5.37 | 3.92 |  |  |  |  | Survival (Mus musculus [12]): 54 days; Cures (Mus musculus [13]): 0
CONC(=N)c1ccc(-c2ccc(-c3ccc(C(=N)NOC)cn3)s2)cc1 | 5.31 | 5.03 |  |  |  | 0 | 
CCONC(=N)c1ccc(-c2ccc(-c3ccc(C(=N)NOCC)cn3)o2)cc1 | 5.14 | 5.08 |  |  |  |  | Survival (Mus musculus [12]): 60 days; Cures (Mus musculus [13]): 4
CONC(=N)c1ccc(-c2ccc(-c3ccc(C(=N)NOC)cc3)o2)cc1 [PAFURAMIDINE] |  |  |  |  |  |  | Cures (Mus musculus [14]): 2; Survival (Mus musculus [11]): 60 days
N=C(NO)c1ccc(-c2ccc(-c3ccc(/C(N)=N/O)nc3)o2)cc1 | < 4.93 |  |  |  |  |  | Survival (Mus musculus [1]): 52.75 days; Cures (Mus musculus [5]): 3
CO/N=C(\N)c1ccc(-c2ccc(-c3ccc(/C(N)=N/OC)cn3)o2)cc1 | 5.31 | 4.43 |  |  |  | 0.9 | Survival (Mus musculus [4]): 60 days; Cures (Mus musculus [15]): 4
CONC(=N)c1ccc(-c2ccc(-c3ccc(C(=N)NOC)nc3)o2)cn1 | 5.88 | 5.72 |  |  |  | -0.5 | Survival (Mus musculus [12]): 21.75 days; Cures (Mus musculus [13]): 0
N=C(NO)c1ccc(-c2ccc(-c3ccc(/C(N)=N\O)cc3)o2)cc1 |  |  |  |  |  |  | Survival (Mus musculus [12]): 50 days; Cures (Mus musculus [13]): 0
N/C(=N\O)c1ccc(-c2ccc(-c3ccc(/C(N)=N\O)cn3)o2)nc1 | < 4.99 | 4.25 |  |  |  | 0.9 | Survival (Mus musculus [1]): 18 days; Cures (Mus musculus [5]): 0
CO/N=C(\N)c1ccc(-c2ccc(-c3ccc(/C(N)=N/OC)cn3)o2)nc1 | 5.75 | 4.95 |  |  |  |  | Cures (Mus musculus [10]): 4; Survival (Mus musculus [4]): 40 days; Survival (Mus musculus [11]): 60 days; Cures (Mus musculus [16]): 1
N=C(NO)c1cccc(-c2ccc(-c3ccc(/C(N)=N\O)cn3)o2)c1 | 4.38 | 4.88 |  |  |  |  | 
N=C(N)c1ccc(-c2ccc(-c3ccc(C(=N)N)cn3)o2)nc1 | 7.08 | 7.68 | 60 days | 5.4 | 4 | 15.5 | 
N=C(N)c1ccc(-c2ccc(-c3ccc(C(=N)N)nc3)o2)cn1 | 8.41 | 8.15 | 59 days | 8.2 | 3 |  | ΔTm (Nucleic Acid [17]): 18.5
N=C(N)c1ccc(Cc2ccc(-c3ccc(C(=N)N)nc3)o2)cc1 | 6.83 | 6.83 |  | 1.3 |  | 3.6 | 
N=C(NO)c1ccc(-c2ccc(-c3ccc(/C(N)=N\O)cc3)s2)nc1 | < 4.98 |  |  |  |  |  | 
